NR2E3 ag-1 – NR2E3 agonists in two-hybrid cells, primary screen, cell-based, luminescence, CHO-S, Gal4-NCOR/VP16-NR2E3; Photoreceptor-specific nuclear receptor (Homo sapiens), Q9Y5X4; luciferase; inhibition of corepressor binding, % at 3.98 µM; actives 0.35% (n = 360,000);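 active = inhibition above the mean of all tested compounds plus 3 SD, cut at about 70% in these data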;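 note: higher means lower luciferase signal from less NR2E3 corepressor binding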
Target sequence (Q9Y5X4 whole entry, looked up, the tested form may be a part): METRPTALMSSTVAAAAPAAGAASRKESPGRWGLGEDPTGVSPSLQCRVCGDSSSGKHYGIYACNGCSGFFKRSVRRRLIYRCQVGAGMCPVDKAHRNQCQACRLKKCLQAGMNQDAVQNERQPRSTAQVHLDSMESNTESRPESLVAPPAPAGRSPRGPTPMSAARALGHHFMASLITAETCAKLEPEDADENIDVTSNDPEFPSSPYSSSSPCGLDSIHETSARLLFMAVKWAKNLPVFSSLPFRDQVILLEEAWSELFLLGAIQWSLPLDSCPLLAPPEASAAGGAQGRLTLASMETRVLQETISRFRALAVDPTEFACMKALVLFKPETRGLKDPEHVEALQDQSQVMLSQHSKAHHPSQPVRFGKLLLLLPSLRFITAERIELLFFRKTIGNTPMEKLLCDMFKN
NR2E3 ag-2 – inhibitors of NR2E3-RetCOR corepressor binding, primary screen, NR2E3 agonist project, biochemical, TR-FRET, GST-NR2E3, biotin-RetCOR; inhibition of corepressor binding, % at 4.78 µM; AID 2300, 2010; Photoreceptor-specific nuclear receptor (Homo sapiens), Q9Y5X4; 1536-well; actives 0.12% (n = 320,000);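 active = percent inhibition above the cutoff of mean plus 3 SD of all tested compounds, set per screening campaign, cut at about 20% in these data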
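Material: NR2E3–RetCOR corepressor complex / Amount: 1.35 nM GST-NR2E3 / Medium: Tris pH 7.5 / Compound: single nominal compound dose of 4.8 µM / Incubation: 5 h at 4 °C / Technique: TR-FRET, Eu(K)-anti-GST donor, streptavidin-D2 acceptor, ex 340, em 617/671 nm / Read-out basis: percent loss of FRET ratio relative to control wells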
NadD inh – inhibitors of S. aureus NadD, primary screen, biochemical, colorimetric, uHTS; actives 0.78% (n = 360,000); Nicotinate-nucleotide adenylyltransferase NadD (Staphylococcus aureus N315); purified NadD enzyme, colorimetric absorbance read-out; AID 602399, 2012; inhibition, % at 20 µM; in the data active = inhibition above about 26%
MsrA inh – bovine MsrA enzyme inhibitors, primary screen, biochemical, absorbance, HTS. actives 0.75% (n = 360,000). AID 651718, 2012. inhibition, % at 15.5 µM. purified bovine MsrA, absorbance read-out; in the data active = inhibition above about 4.5%
MsrA act – bovine MsrA enzyme activators, primary screen, biochemical, absorbance, HTS | activation, % at 10.6 µM | purified bovine MsrA, absorbance read-out | actives 0.3% (n = 360,000); in the data active = activation above about 7.5%
GalR3 antag – GalR3 antagonists in HEK293 cells, primary screen, cell-based, fluorescence readout. Galanin receptor type 3 (Homo sapiens), O60755. HEK293 GalR3-CNG cAMP membrane potential fluorescence; galR3 body fused to GalR1 C-terminus. inhibition, % at 3 µM. actives 0.44% (n = 360,000). AID 651719, 2012;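 active = inhibition above the screen-wide average plus 3 SD, cut at about 13% in these data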;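 note: forskolin and galanin both at EC90 stimulate the cells; cAMP rise reported by CNG channel membrane potential dye signal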
NR2E3 ag conf – NR2E3 agonist confirmation in cells, cell-based, luminescence, CHO-S two-hybrid | actives 51% (n = 2,300) | shares compounds with NR2E3 ag-1 | CHO-S mammalian two-hybrid NR2E3-NCOR, luciferase luminescence | inhibition, % at 3.98 µM;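 active = average inhibition above a cutoff equal to the mean inhibition of all tested compounds plus one SD, cut at about 70% in these data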
VP16 counter – GAL4-VP16 reporter modulators, confirmation, counter-screen for NR2E3 agonist project, cell-based, luminescence, CHO-S, high throughput; inhibition, % at 3.98 µM; AID 624379, 2012; CHO-S GAL4-VP16 luciferase reporter; shares compounds with NR2E3 ag-1; actives 29% (n = 2,300);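 active = mean inhibition above a cutoff equal to the average over all tested compounds plus one standard deviation, cut at about 70% in these data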;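 note: luciferase from a UAS reporter driven by GAL4-VP16 transactivation; higher means less reporter light so more repression of VP16 activity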
Hits are given with their value; . = inactive; / = no result shown. In the library only some 2.5% were active in any assay of this set; here they are far more common.

SMILES	NR2E3 ag-1	NR2E3 ag-2	NadD inh	MsrA inh	MsrA act	GalR3 antag	NR2E3 ag conf	VP16 counter
CC1CCCC/C1=N\NC(=S)NCCc1ccccc1 (stereo unspecified)	.	.	.	.	.	.	.	.
CC12CCC(O)CC1=CCC1C2CCC2(C)C(c3ccn[nH]3)CCC12 (stereo unspecified)	82	/	.	.	.	.	.	.
CCC(=NNc1ccc([N+](=O)[O-])cc1[N+](=O)[O-])c1ccccc1	.	/	.	.	.	.	/	/
Cc1ccc(OCC(=O)Nc2ccccc2Sc2ccccc2)c([N+](=O)[O-])n1	.	.	.	.	.	.	/	/
COC(=O)c1sc(NC(=O)c2cc(-c3ccccc3)nc3ccccc23)c(C#N)c1C	.	.	.	.	.	.	.	.
Cc1cccn2c(=O)c3cc(S(=O)(=O)c4ccccc4)c(=N)n(Cc4ccco4)c3nc12	.	.	.	.	.	.	/	/
Cc1ccc(NC(=O)Cn2c(=O)oc3cc(S(=O)(=O)N4CCC(C)CC4)ccc32)cc1C	.	.	.	.	.	.	.	.
O=c1c2ccccc2sc2ccc(C#CC3(O)CCCCC3)cc12	99	.	.	.	.	.	85	73
Cc1ccc(NS(=O)(=O)c2ccc(-c3cnc(C4CC4)o3)cc2)c(C)c1	79	.	.	.	.	.	.	.
COc1cccc(C(=O)Nc2nc(-c3ccc(S(=O)(=O)N4CCOCC4)cc3)cs2)c1	.	.	.	.	.	.	/	/
CCNc1nc(-c2cc(C)n(Cc3ccco3)c2C)cs1	.	.	.	.	.	.	/	/
Cc1ccc2cc3cc(C(=O)NCc4ccco4)oc3nc2c1	.	.	.	.	.	.	.	.
Cn1c(COc2nnc(-c3ccc(Cl)cc3)c3ccccc23)nc2ccccc21	.	.	.	.	.	.	/	/
Cc1ccc(CNc2nc(C)nc3sc4c(c23)CCC4)cc1	.	.	.	.	.	.	.	.
CCCCOP(=O)(c1ccc(N(C)C)cc1)C(O)c1ccccc1F (stereo unspecified)	.	.	.	.	.	.	/	/
O=C(NC(=S)/C(=C1\CCCCCN1)[N+](=O)[O-])c1ccccc1	.	/	.	/	.	/	.	.
Cn1c(N)c(C(=O)CSc2nnc(C3CC3)n2-c2ccccc2)c(=O)[nH]c1=O	.	/	.	.	.	.	/	/
COc1cc(/C=N/NC(=O)c2sc(N)c(C#N)c2C)cc(Br)c1O	.	.	.	.	.	.	.	.
CC(=O)NNC(=O)CN1C(=O)/C(=C/c2ccccc2)SC1=S	.	.	.	.	.	.	/	/
CC1(c2ccc(OC(F)F)cc2)NC(=O)N(CC(=O)Nc2ccccc2)C1=O (stereo unspecified)	.	.	.	.	.	.	/	/
COc1cccc(/C=N/Nc2ccc([N+](=O)[O-])cn2)c1O	103	.	.	.	.	.	99	93
CCCNS(=O)(=O)c1ccc(-n2cnnn2)c(OC)c1	.	.	.	.	.	.	/	/
Cc1ccc(S(=O)(=O)NNC(=O)Cc2cccn2C)cc1	.	.	.	.	.	.	/	/
Cc1ccc(NS(=O)(=O)c2ccc(C(=O)N3CCN(S(=O)(=O)c4ccccc4)CC3)cc2)cc1	.	.	.	.	.	.	.	.
COc1ccc(-c2cc(C#N)nc(Oc3ccc(Cl)cc3)n2)cc1	.	.	.	.	.	.	/	/
SMILES	NR2E3 ag-1	NR2E3 ag-2	NadD inh	MsrA inh	MsrA act	GalR3 antag	NR2E3 ag conf	VP16 counter
O=C(CSc1nc(Nc2ccccc2)nc(N2CCOCC2)n1)Nc1ccc(Br)cc1F	.	.	.	.	.	.	/	/
CC(Oc1ccc(C(C)(C)C)cc1)C(=O)NCC(c1ccco1)N1CCCC1 (stereo unspecified)	.	.	.	.	.	.	/	/
CNc1nc2c(c(=O)n(C)c(=O)n2C)n1Cc1ccccc1	.	.	.	.	.	.	.	.
O=c1c(Cl)c(N2CCN(c3ccc(F)cc3)CC2)cnn1C12CC3CC(CC(C3)C1)C2	.	.	.	.	.	.	71	.
Cc1ccc(OCCNS(=O)(=O)c2ccc(N3CCCC3=O)cc2)cc1C	93	.	.	.	.	.	98	85
C=CC[n+]1c(-c2ccc(Cl)cc2Cl)csc1Nc1ccc(NC(C)=O)cc1	.	.	.	.	.	.	73	.
COCCCN1C(=O)C(=O)/C(=C(/O)c2ccc(OC)cc2)C1c1cccc(OC)c1 (stereo unspecified)	.	.	.	.	.	.	/	/
COc1ccc(NC(=O)/C(Cl)=C(/Cl)S(=O)(=O)Cc2ccccc2)cn1	83	/	.	.	.	.	98	.
Cc1cc(=O)[nH]c(SCC(=O)Nc2ccc3c(c2)CCC3)c1C#N	.	.	.	.	.	.	.	.
O=S(=O)(Nc1cccnc1Cl)c1ccc(-c2ccccc2)cc1	.	.	.	.	.	.	.	.
O=c1c(/C=N/OCc2ccc(Cl)cc2Cl)c[nH]n1-c1cccc(Cl)n1	.	.	.	.	.	.	98	.
CCO[C@H]1OC(C(=O)N2CCN(Cc3ccccc3)CC2)=C[C@@H](c2ccc(C(F)(F)F)cc2)[C@@H]1CCCO	.	.	.	.	.	.	/	/
O=C(CC1S/C(=N/N=C/c2c[nH]c3ccccc23)NC1=O)Nc1ccccc1 (stereo unspecified)	.	.	.	.	.	.	/	/
Cc1cc(-c2csc(NC(=O)c3ccc(=O)n(C)n3)n2)c(C)n1CC1CCCO1 (stereo unspecified)	.	.	.	/	.	/	/	/
Cc1cccc(C(=O)NNC(=S)NC(=O)c2cccs2)c1	.	.	.	.	.	.	.	.
Cc1ccc(S(=O)(=O)NCc2ccccc2)cc1C(=O)NCCc1ccc(S(N)(=O)=O)cc1	.	.	.	.	.	.	.	.
CC(C)(NS(=O)(=O)OCC(Cl)(Cl)Cl)c1ccccc1	.	.	.	.	.	.	/	/
CCCn1c(CNc2ccc(Br)cc2)nc2ccccc21	.	.	.	.	.	/	.	.
CC(=O)c1ccc(NS(=O)(=O)c2ccc(CC(C)C)cc2)cc1	.	.	.	.	.	.	90	.
Cc1ccc(-c2ccc(S(=O)(=O)Nc3cccnc3)cc2)cc1	.	.	.	.	.	.	84	.
COc1ccc(CNCC(O)COc2cccc3c2OC(C)(C)C3)cc1 (stereo unspecified)	.	.	.	.	.	.	.	.

Screening results: PubChem, several laboratories
